Only some compounds are listed: those with a hit (about 3.9% of all), similar ones and a draw of the others.
TAAR1 agonist: agonists of human TAAR1 | 360,000 tested, 0.99% active | CHO RD-HGA16 TAAR1, Fluo-8 calcium fluorescence; vehicle wells 0%, saturating PEA agonist 100% | Q96RJ0 | AID 624467 | activation, % at 3 µM;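 active = activation above the mean activation of all test compounds in the run plus 3 SD, cut at about 38% in these data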
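Test system: RD-HGA16 (CHO) cells co-expressing Gα16 and hTAAR1; dosing: one-point dosing at 3 µM (nominal); timing: 17-24 h seeding, 75 min 37 °C dye, 30 min RT; signal: kinetic Fluo-8 calcium fluorescence; read-out basis: % activation relative to PEA EC100 response; controls: DMSO and PEA EC100; replicates: n 1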
CRFBP-R2 block: blocks CRF-induced signaling of the CRF-BP/CRF-R2 complex | 350,000 tested, 0.59% active | inhibition, % at 11.8 µM | HEK293 CRF-R2/CRF-BP, CRF-induced calcium fluorescence | AID 588475;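 active = inhibition of the ligand-induced calcium signal above about 50% at the single tested concentration, limit read from the data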
TMEM16A inh: blocks the mouse calcium-activated chloride channel TMEM16A; Q8BHY3; HEK293 TMEM16A/YFP iodide influx fluorescence, ionomycin; normalized B-score (activity score, 25-100; higher = stronger inhibition) at 10 µM; 310,000 tested, 1.2% active; AID 588511;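 active = ratio plate-corrected score three or more library SD toward inhibition, starting fluorescence score within five deviations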;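 also: score derived from kinetic fluorescence span divided by baseline fluorescence per well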
TAAR1 antagonist: human TAAR1 antagonism; CHO RD-HGA16 TAAR1, Fluo-8 calcium fluorescence, antagonist; inhibition, % at 3 µM; 360,000 tested, 1.5% active; AID 624466;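 active = inhibition above a per-plate cutoff, the mean inhibition of test compounds on that plate plus 3 SD, cut at about 49% in these data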;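 also: 0% = DMSO plus EC80 beta-PEA response and 100% = DMSO alone without agonist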
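test system = CHO RD-HGA16 cells bearing hTAAR1 | replication = singlicate | controls = DMSO-only wells and EC80 β-PEA-stimulated wells | reagent = EC80 β-phenethylamine stimulus | read-out basis = percent inhibition of PEA-evoked calcium signal, max/basal emission ratio | schedule = seeding 17-24 h prior, 75-min 37 °C, 30-min RT dye loading | signal = kinetic Fluo-8 calcium fluorescence measurement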
TMEM16A act: mouse TMEM16A channel activation, primary screen. B-score at 10 µM. Q8BHY3. HEK293 TMEM16A/YFP-H148Q/I152L, iodide quench fluorescence; hits give low values. 340,000 tested, 0.3% active;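 active = fluorescence-ratio B-score plate-corrected deviation score at least 3 library SD below zero, with starting fluorescence score within 5 deviations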;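 also: channel opened by trigger with iodide after compound preincubation; score built on the fluorescence ratio of max minus min over baseline; more negative score means more quench and so TMEM16A activation or potentiation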
CRFR2-BP ag: CRF-BP/CRF-R2 complex agonism. HEK293 CRF-R2/CRF-BP, calcium dye fluorescence (FLIPR); percent of saturating CRF peptide response. activation, % at 13.2 µM. 350,000 tested, 0.46% active. AID 588473;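 active = activation of at least 50%, plus an integration ratio under a set limit after plate pattern correction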;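 also: plate controls were neutral control wells without compound for no effect and CRF at EC100 for full effect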
TMEM16A reconf: TMEM16A (mouse) chloride channel inhibition, re-confirmation. shares compounds with TMEM16A inh. HEK293 TMEM16A/YFP-H148Q, iodide quench fluorescence; ionomycin added to raise cell calcium. inhibition, % at 10 µM. 2,300 tested, 39% active;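 active = mean duplicate percent inhibition, scaled so buffer wells are 0 and the reference blocker 100, over three buffer SD above buffer mean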
HEK293 Ca mobil: alters calcium mobilization in TMEM16A HEK293 cells, counter-screen; shares compounds with TMEM16A inh; calcium response (% of ionomycin), % at 10 µM; TMEM16A/YFP HEK293, Fluo4 calcium mobilization; 2,300 tested, 2% active;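 active = duplicate-averaged calcium signal over 20% of the ionomycin maximum, relative to buffer baseline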;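 also: each well's signal is peak minus trough fluorescence divided by its pre-addition baseline; 0% = buffer wells and 100% = ionomycin wells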
Parental YFP cnt: acts in parental YFP-HEK293 cells lacking TMEM16A, counter-screen; shares compounds with TMEM16A inh; iodide YFP quench, ionomycin; YFP ratio F(max-min)/F0 at 10 µM; 2,300 tested, under 10 active;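 active = yellow fluorescent protein signal ratio exceeding the buffer control mean by over 5 SD of those controls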;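 also: ratio is mean of duplicate wells from kinetic YFP trace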
ClC-1 rat inh: rat ClC-1 inhibition, TMEM16A specificity screen. shares compounds with TMEM16A inh. CHO ClC-1-YFP, iodide influx fluorescence quench; iodide control reads 0, buffer control 100. ratio percent, % at 10 µM. 2,300 tested, under 10 active. AID 652236;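 active = duplicate-mean ratio percent above the mean of iodide-only control wells, which defines zero, plus 5 of their SD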;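 also: higher percent means stronger block of ClC-1 iodide influx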
The depositor's hits bear a star.

O=C(CC1Sc2ccccc2NC1=O)OCc1cc(=O)oc2cc(O)ccc12 (stereo not given) was read as TAAR1 agonist 14.1, CRFBP-R2 block -5.9, TMEM16A inh 25*, TAAR1 antagonist 47.3, TMEM16A act inactive, CRFR2-BP ag -1.1, TMEM16A reconf 31.5%*, HEK293 Ca mobil inactive, Parental YFP cnt -0.704 and ClC-1 rat inh -22.0.
COc1ccc(OC)c(NCCN2C(=O)c3ccccc3C2=O)c1 was read as TAAR1 agonist 1.7, CRFBP-R2 block 8.3, TAAR1 antagonist -3.9 and CRFR2-BP ag -1.4.
COc1ccc(N(C)S(=O)(=O)c2ccc3c(c2)oc(=O)n3C)cc1 was read as TAAR1 agonist 0.7, CRFBP-R2 block 20.2, TMEM16A inh inactive, TAAR1 antagonist 13.9, TMEM16A act inactive and CRFR2-BP ag 0.4.
For COc1ccc(C)cc1NC(=O)CCNS(=O)(=O)c1ccc2c(c1)CC(C)N2C(C)=O (stereo not given) the results were TAAR1 agonist 0.0, CRFBP-R2 block 4.7, TMEM16A inh inactive, TAAR1 antagonist -18.9, TMEM16A act inactive and CRFR2-BP ag 0.7.
`Cc1cc(C(=O)OC(C)C(=O)Nc2nc(-c3ccccc3)cs2)c(C)o1` (stereo not given) gave TAAR1 agonist -2.0, CRFBP-R2 block -22.7, TMEM16A inh 25*, TAAR1 antagonist -3.2, TMEM16A act inactive, CRFR2-BP ag -0.1, TMEM16A reconf inactive, HEK293 Ca mobil inactive, Parental YFP cnt -0.938 and ClC-1 rat inh -12.0.
Screening COc1ccccc1NC(=O)Nc1nc(CC(=O)Nc2ccc(F)c(F)c2)cs1 returned TAAR1 agonist 12.7, CRFBP-R2 block 9.7, TMEM16A inh inactive, TAAR1 antagonist 42.4, TMEM16A act inactive and CRFR2-BP ag 0.2.
Screening CN1C(=O)C(C)(C)c2cc(S(=O)(=O)N3CCN(c4ccccc4)CC3)ccc21 returned TAAR1 agonist 5.7, CRFBP-R2 block 12.7, TMEM16A inh 100*, TAAR1 antagonist -0.1, TMEM16A act inactive, CRFR2-BP ag -1.1, TMEM16A reconf inactive, HEK293 Ca mobil inactive, Parental YFP cnt -1.09 and ClC-1 rat inh -4.0.
For COc1ccc(-c2sc(Nc3ccccc3)n[n+]2-c2ccccc2)cc1Br the results were TAAR1 agonist 4.2, CRFBP-R2 block 4.3, TMEM16A inh inactive, TAAR1 antagonist 2.3, TMEM16A act inactive and CRFR2-BP ag -1.4.
Screening O=C(Nc1cccc(Cl)c1)N1CCN(Cc2ccccc2)CC1 returned TAAR1 agonist 2.2, CRFBP-R2 block 1.6, TMEM16A inh 100*, TAAR1 antagonist 8.8, TMEM16A act inactive, CRFR2-BP ag 0.4, TMEM16A reconf inactive, HEK293 Ca mobil inactive, Parental YFP cnt -1.07 and ClC-1 rat inh -8.0.
O=C1C2C(C(=O)N1/N=C/c1cc(Br)cc([N+](=O)[O-])c1O)C1C=CC2C12CC2 (stereo not given) was read as TAAR1 agonist 0.1, CRFBP-R2 block 41.5, TMEM16A inh inactive, TAAR1 antagonist -21.9, TMEM16A act inactive, CRFR2-BP ag 6.5, TMEM16A reconf 19.0%*, HEK293 Ca mobil inactive, Parental YFP cnt -0.642 and ClC-1 rat inh 9.0.

Source: PubChem BioAssay (several laboratories)
